Compounds with a hit are over-represented: about 4% of the library has one in this group of screens.
CHOP UPR activ = activators of apoptotic CHOP UPR arm, primary screen, cell-based, CHO-CHOP luciferase reporter, luminescence, uHTS. UPR activation; percent of tunicamycin response over DMSO baseline. 330,000 compounds, 0.34% hits. activation, % at 10 µM. AID 449763, 2010;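 active = at 10 µM dose, activation of 40% or more, normalized to positive control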;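 note: 100% = tunicamycin at 10 µg/mL and 0% = DMSO alone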
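Test system: CHO CHOP reporter cells. Input: 500 CHO-CHOP cells per well. Medium: F12 with 10% FBS. Technique: luciferase luminescence. Measure: percent activation relative to tunicamycin control. Dosing: 10 µM compound, 0.5% DMSO. Timing: 16-18 h cell attachment, then 6 h compound exposure, 37 °C.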
Exocytosis inh = LAMP-1 surface exposure blockers, TALL-104 cells – cell-based, flow cytometry, MLPCN library, primary screen. TALL-104 LAMP-1 surface exposure; cells stimulated with thapsigargin and PMA. inhibition, % at 10 µM. 360,000 compounds, 0.66% hits;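 active = inhibition above about 55%, limit read from the data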
ABHD5 PLIN5 PPI = ABHD5-PLIN5 interaction inhibitors, primary screen, cell lysate, split luciferase complementation, luminescence; inhibition, % at 4 µM; AID 602281, 2012; Perilipin-5 (Homo sapiens) + 1-acylglycerol-3-phosphate O-acyltransferase ABHD5 (Homo …; 360,000 compounds, 0.78% hits; Split G. princeps luciferase complementation, 4 h;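 active = inhibition above the mean inhibition across every tested compound plus 3 SD, cut at about 22% in these data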;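 note: 0% = DMSO only wells and the 100% control is not disclosed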
XBP1 UPR activ = activators of adaptive XBP1 UPR arm, primary screen, cell-based, CHO-XBP1 luciferase reporter, luminescence, uHTS; 330,000 compounds, 0.33% hits; AID 463104, 2010; IRE1-XBP1 UPR activation; percent of tunicamycin response, DMSO as zero; activation, % at 20 µM;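 active = versus positive control, 20 µM dose yields 30% or more activation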;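 note: 100% = tunicamycin at 10 µg/mL and 0% = DMSO only wells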
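Signal: luciferase luminescence; Assay system: CHO-XBP1 luciferase reporter cells; Amount: one thousand reporter cells per well; Dosing: 20 µM single concentration, DMSO 1%; Benchmarks: high control tunicamycin 10 µg/mL final, low control DMSO vehicle only; Schedule: 6 h compound exposure at 37 °C, 5% CO2; Evaluation: percent activation relative to tunicamycin reference.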
Mdm2 MdmX PPI = inhibitors of human Mdm2-MdmX association, primary screen, cell-based, luminescence, split luciferase, SaOS-2, uHTS | Protein Mdm4 (Homo sapiens) + E3 ubiquitin-protein ligase Mdm2 (Homo sapiens), … | 330,000 compounds, 3% hits | SaOS-2 split-luciferase Mdm2/MdmX complementation | inhibition, % at 8 µM;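 active = inhibition of at least 50% at 8 µM in the primary screen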
Target sequence (O15151 whole entry, looked up): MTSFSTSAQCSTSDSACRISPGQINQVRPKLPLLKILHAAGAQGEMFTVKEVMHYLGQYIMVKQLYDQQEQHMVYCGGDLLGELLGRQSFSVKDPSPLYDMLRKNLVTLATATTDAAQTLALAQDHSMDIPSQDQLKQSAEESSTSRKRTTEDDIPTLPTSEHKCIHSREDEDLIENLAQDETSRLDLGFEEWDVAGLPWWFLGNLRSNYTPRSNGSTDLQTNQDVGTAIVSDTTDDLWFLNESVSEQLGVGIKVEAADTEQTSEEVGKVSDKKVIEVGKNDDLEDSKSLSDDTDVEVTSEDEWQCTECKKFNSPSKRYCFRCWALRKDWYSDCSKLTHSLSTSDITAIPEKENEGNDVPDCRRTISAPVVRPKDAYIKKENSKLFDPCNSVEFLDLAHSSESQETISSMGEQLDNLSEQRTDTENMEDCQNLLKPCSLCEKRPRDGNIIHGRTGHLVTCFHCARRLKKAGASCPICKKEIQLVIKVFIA
Target sequence (Q00987 whole entry, looked up): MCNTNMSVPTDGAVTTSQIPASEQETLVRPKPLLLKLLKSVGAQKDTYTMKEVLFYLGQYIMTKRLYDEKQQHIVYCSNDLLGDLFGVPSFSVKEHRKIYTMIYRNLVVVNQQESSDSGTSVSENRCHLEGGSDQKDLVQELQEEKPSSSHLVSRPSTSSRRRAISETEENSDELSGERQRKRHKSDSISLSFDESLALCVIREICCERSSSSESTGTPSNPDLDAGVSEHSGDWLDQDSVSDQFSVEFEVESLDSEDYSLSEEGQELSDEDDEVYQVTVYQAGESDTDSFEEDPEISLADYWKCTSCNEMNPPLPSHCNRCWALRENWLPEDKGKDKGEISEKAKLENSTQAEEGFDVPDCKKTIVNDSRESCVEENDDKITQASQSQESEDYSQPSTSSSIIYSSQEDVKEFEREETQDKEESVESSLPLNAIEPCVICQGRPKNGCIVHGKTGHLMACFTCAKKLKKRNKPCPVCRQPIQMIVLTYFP
Mdm2 MdmX conf = Mdm2-MdmX complex disruptors, retested hits, confirmation, luminescence, single concentration; shares compounds with Mdm2 MdmX PPI; Mdm2-MdmX binding, luminescent assay; inhibition, % at 8 µM; 10,000 compounds, 55% hits; AID 489028, 2010; in the data active = inhibition above about 40%
FLuc counter = full-length luciferase signal inhibition, confirmation, counter-screen for Mdm2/MdmX interaction inhibitor project, cell-based, single concentration, SaOS-2; shares compounds with Mdm2 MdmX PPI; SaOS-2 full-length luciferase counterscreen, luminescence; inhibition, % at 8 µM; 6,200 compounds, 77% hits; AID 504607, 2011;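 active = mean inhibition at 8 µM reaching about 37%, which flags the compound as non-specific, limit read from the data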;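 note: p53-null SaOS-2 cells with luciferase driven by a doxycycline-inducible promoter; compound on cells about two nights before reading with doxycycline added after day one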
* hit, by the source's call; . = not tested or not shown.

SMILES | CHOP UPR activ | Exocytosis inh | ABHD5 PLIN5 PPI | XBP1 UPR activ | Mdm2 MdmX PPI | Mdm2 MdmX conf | others
Oc1ccc(CNc2ccccc2)c2cccnc12 | 1 | 2 | 6 | 2 | 86* | 44* | FLuc counter=51*
CCNc1nc(Sc2ccc(C)cc2)cc(C(F)(F)F)n1 | -1 | -1 | -5 | 4 | 13 | .
C=CCOc1c(Cl)cc(CNc2ccc(N(C)C)cc2)cc1OC | 2 | 3 | -12 | -1 | 60* | 54* | FLuc counter=75*
C/C(=N\NC(=O)c1cccnc1)c1cccc([N+](=O)[O-])c1 | -1 | -4 | 3 | -2 | -6 | .
COc1cc(Nc2ccc(C)cc2)c([N+](=O)[O-])nc1[N+](=O)[O-] | -1 | -1 | -3 | 3 | 53* | 42* | FLuc counter=87*
COc1ccc(-c2n(CC(=O)OC3CC(C)CCC3C(C)C)c3ccccc3[n+]2C)cc1 (configuration not stated) | . | 37 | 18 | . | . | .
O=C(CS(=O)c1ccc(C(F)(F)F)cc1[N+](=O)[O-])Oc1ccccc1 (configuration not stated) | 16 | 56* | 9 | 0 | 52* | 24
COc1cc(/C=C2/CCC/C(=C\c3cc(O)c(OC)c(Cl)c3)C2=O)cc(Cl)c1O | 40 | 9 | 9 | 19 | 95* | 80* | FLuc counter=52*
OC[C@@H]1CN(C2CCCC2)C[C@H](n2cnc3c(N4CCCC4)ncnc32)O1 | . | 8 | -5 | . | . | .
O=S(=O)(c1ccccc1OC(F)(F)F)N1CCN(c2ccnc3cc(Cl)ccc23)CC1 | 0 | 15 | -2 | -4 | 59* | 28
COc1ccc(-c2cc(=O)n(-c3ccc([N+](=O)[O-])cc3)[nH]2)cc1 | 5 | 4 | -9 | 1 | 55* | 13
COc1ccc(CNC(=O)C(c2ccc(C)cc2)N(Cc2cccs2)C(=O)c2ccc3c(c2)OCCO3)cc1 (configuration not stated) | 1 | 8 | 0 | -3 | 75* | 75* | FLuc counter=60*
COc1ccc2nc(C)cc(SCC(=O)N/N=C/c3ccc(O)cc3O)c2c1 | -1 | -2 | 6 | -4 | 55* | 79* | FLuc counter=37*
Cc1ccc(-c2cc(C(=O)Nc3c(C)n(C)n(-c4ccccc4)c3=O)[nH]n2)c(O)c1C | -1 | -3 | 2 | -3 | 6 | .
O=C(C1CCCCC1)N1CCCC(c2nc3c(nnn3Cc3ccccc3)c(=O)[nH]2)C1 (configuration not stated) | -1 | -2 | 5 | 1 | 7 | .
CCN1CCc2c(sc(NC(=O)c3ccc(S(=O)(=O)N4CCOCC4)cc3)c2C(N)=O)C1 | 3 | 0 | 1 | 0 | -29 | .
O=C1c2ccccc2C(=O)C12OC2c1ccc(Cl)cc1 (configuration not stated) | 103* | . | . | -4 | 81* | -8
CC1CCN(CCCn2c(SCC(=O)Nc3ccccc3Cl)nc3ccccc3c2=O)CC1 | 2 | 26 | 8 | 1 | 32 | .
CCCC(=O)N(c1ccc2oc(=O)sc2c1)S(=O)(=O)c1ccccc1 | 1 | 4 | 8 | 1 | -6 | .
CCOC(=O)C(=Cc1ccc(-c2ccsc2C(=O)OC)o1)C(=O)OCC | 5 | 0 | 0 | 19 | -18 | .
Cn1c(=O)c2c(nc(Oc3ccc4ccccc4c3)n2C)n(C)c1=O | -1 | -3 | 2 | 1 | 52* | 62* | FLuc counter=34
CCSC1=C(C#N)C2(CCCCC2)C(C#N)=C(N)N1 | 3 | 3 | -14 | -1 | 41 | .
